The source of these data is ChEMBL document CHEMBL4043186, “Design, synthesis, anti-inflammatory activity, and molecular docking studies of perimidine derivatives containing triazole” (Bioorg Med Chem Lett, 2017).

Data set [1] relates to RAW264.7. Briefly: Cytotoxicity against mouse RAW264.7 cells assessed as reduction in cell viability at 50 ug/ml after 24 hrs by MTT assay. Format: cell-based. The conditions noted are these: raw264.7, 24 h. On the technique in general: Tetrazolium assays rely on reduction of a dye to a coloured formazan, in cell work by metabolically active cells.
Data set [2] deals with Mus musculus. Briefly: Antiinflammatory activity in Kunming mouse assessed as inhibition of xylene-induced ear edema at 50 mg/kg, ip pretreated for 30 mins followed by xylene challenge measured after 30 mins relative to control. Type of data set: functional. Summed up:
(§1)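 Xylene-induced ear edema in mice. Compounds were given i.p. at 12.5, 25 or 50 mg/kg. Ibuprofen and indomethacin at 50 mg/kg served as reference drugs. Ear edema weight (mg) is reported as mean ± S.D., and percent inhibition is calculated against the untreated control group.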

The species named for data set [3] is Mus musculus. Briefly: Inhibition of NFkappaB in mouse RAW264.7 cells assessed as decrease in LPS-induced degradation of IkappaB preincubated for 24 hrs followed by LPS-stimulation measured after 24 hrs by Western blot method. Format: cell-based. Summed up:
(§2)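 NF-κB activation in LPS-stimulated RAW 264.7 cells was assessed by western blot of phosphorylated p65 and IκB levels. Data are means ± SD, compared with the control and LPS groups.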

Data set [4] relates to RAW264.7. The data set is described as follows: Antiinflammatory activity against mouse RAW264.7 cells assessed as LPS-stimulated IL6 release at 12.5 ug/ml after 24 hrs by ELISA relative to LPS-treated control. Format: functional. Summed up: (§3)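 Mouse RAW 264.7 macrophages were stimulated with LPS in the presence of compound, tested at […]. TNF-α and IL-6 were measured in the culture supernatants by ELISA. Cytokine content is expressed as fold of the control group, with control set at 100%. Values are mean ± S.D. of triplicate experiments.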
Background: ELISA stands for enzyme-linked immunosorbent assay.

The target in data set [5] is Mitogen-activated protein kinase 3 (Mus musculus) (UniProt Q63844). Briefly: Inhibition of ERK phosphorylation in mouse RAW264.7 cells incubated for 24 hrs followed by LPS-stimulation measured after 24 hrs by Western blot method. Type of data set: cell-based. In short, it runs like this:
(§4)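 MAPK protein levels were determined by western blot in LPS-stimulated mouse RAW 264.7 cells. Data are means ± SD, compared with the control and LPS groups.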
In general terms: In western blotting, separated proteins are transferred to a membrane and probed.

Data set [6] has as its system RAW264.7. Briefly: Antiinflammatory activity against mouse RAW264.7 cells assessed as LPS-stimulated IL6 release at 25 ug/ml after 24 hrs by ELISA relative to LPS-treated control. Format: functional. Summed up: as §3
Data set [7] concerns the target T1, Prostaglandin G/H synthase 2 (Homo sapiens) (UniProt P35354).
T1 sequence (whole entry): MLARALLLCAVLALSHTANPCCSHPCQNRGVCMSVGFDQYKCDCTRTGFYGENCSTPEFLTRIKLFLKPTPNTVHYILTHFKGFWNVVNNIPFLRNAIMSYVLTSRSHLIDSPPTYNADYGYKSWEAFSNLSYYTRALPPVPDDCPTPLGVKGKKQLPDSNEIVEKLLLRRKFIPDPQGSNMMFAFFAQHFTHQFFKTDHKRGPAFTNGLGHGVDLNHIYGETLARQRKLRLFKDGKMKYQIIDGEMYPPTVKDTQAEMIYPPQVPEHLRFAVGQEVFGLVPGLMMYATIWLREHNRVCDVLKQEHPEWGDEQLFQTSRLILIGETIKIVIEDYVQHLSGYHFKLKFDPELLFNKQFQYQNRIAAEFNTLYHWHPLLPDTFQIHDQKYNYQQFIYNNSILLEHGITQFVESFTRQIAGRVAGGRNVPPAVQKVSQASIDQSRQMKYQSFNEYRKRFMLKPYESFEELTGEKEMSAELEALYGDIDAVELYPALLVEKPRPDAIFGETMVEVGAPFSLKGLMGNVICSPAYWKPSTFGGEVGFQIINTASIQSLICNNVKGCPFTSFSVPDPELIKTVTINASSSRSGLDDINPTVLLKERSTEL
Briefly: Inhibition of COX-2 (unknown origin) assessed as protein/GADPH ratio at 50 ug/ml relative to control. Also on record: scale not given: the % may be the effect or the level left.

The subject of data set [8] is RAW264.7. Briefly: Antiinflammatory activity against mouse RAW264.7 cells assessed as decrease in LPS-stimulated TNFalpa release after 24 hrs by ELISA. Format: functional, cell-based. Summed up: as §3
Data set [9] deals with RAW264.7. Briefly: Antiinflammatory activity against mouse RAW264.7 cells assessed as LPS-stimulated IL6 release at 50 ug/ml after 24 hrs by ELISA relative to LPS-treated control. Type of data set: functional. In short, it runs like this:
as §3

The subject of data set [10] is RAW264.7. Briefly: Antiinflammatory activity against mouse RAW264.7 cells assessed as LPS-stimulated TNFalpa release at 50 ug/ml after 24 hrs by ELISA relative to LPS-treated control. Format: functional. Summed up:
as §3

The test system of data set [11] is RAW264.7. Briefly: Antiinflammatory activity against mouse RAW264.7 cells assessed as decrease in LPS-stimulated IL-6 release after 24 hrs by ELISA. Format: functional, cell-based. In short, it runs like this: as §3
The target of data set [12] is MAP kinase p38 (Mus musculus) (UniProt P47811+O08911+Q9WUI1+Q9Z1B7). Briefly: Inhibition of p38 phosphorylation in mouse RAW264.7 cells incubated for 24 hrs followed by LPS-stimulation measured after 24 hrs by Western blot method. Format: cell-based. In short, it runs like this:
as §4

Data set [13] is filed under the species Mus musculus. Briefly: Inhibition of LPS-induced NFkappaB activation in mouse RAW264.7 cells assessed as reduction p65 phosphorylation at 12.5 to 50 ug/ml preincubated for 24 hrs followed by LPS-stimulation measured after 24 hrs by Western blot method. Format: cell-based. In short, it runs like this: as §2
The subject of data set [14] is Mus musculus. The data set is described as follows: Antiinflammatory activity in Kunming mouse assessed as inhibition of xylene-induced ear edema at 12.5 mg/kg, ip pretreated for 30 mins followed by xylene challenge measured after 30 mins relative to control. Format: functional. In short, it runs like this: as §1
In data set [15] the test system is Mus musculus. Briefly: Antiinflammatory activity in Kunming mouse assessed as inhibition of xylene-induced ear edema at 25 mg/kg, ip pretreated for 30 mins followed by xylene challenge measured after 30 mins relative to control. Format: functional. In short, it runs like this: as §1
The subject of data set [16] is RAW264.7. The data set is described as follows: Cytotoxicity against mouse RAW264.7 cells assessed as reduction in cell viability at 50 ug/ml preincubated for 24 hrs followed by LPS induction measured after 18 hrs by MTT assay. Type of data set: cell-based. The conditions noted are these: raw264.7, 18 h.

Mitogen-activated protein kinase 3 (Mus musculus), sequence (Q63844 whole entry): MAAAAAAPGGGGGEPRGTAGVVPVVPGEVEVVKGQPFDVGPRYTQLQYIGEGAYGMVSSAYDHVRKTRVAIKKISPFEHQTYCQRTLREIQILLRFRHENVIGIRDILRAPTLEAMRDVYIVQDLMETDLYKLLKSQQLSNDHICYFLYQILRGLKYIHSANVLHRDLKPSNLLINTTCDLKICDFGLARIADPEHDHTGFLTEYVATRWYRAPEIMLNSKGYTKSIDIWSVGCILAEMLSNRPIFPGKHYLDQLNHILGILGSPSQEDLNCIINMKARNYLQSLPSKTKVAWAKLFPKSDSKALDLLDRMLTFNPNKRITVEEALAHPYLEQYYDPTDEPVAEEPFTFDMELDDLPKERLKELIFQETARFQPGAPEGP

Take `Cc1ccc(Cn2c3cccc4cccc(c43)n3cnnc23)cc1`: the Activity result with RAW264.7 [1] was “Toxic”.
As a reminder, the inhibition in vivo is the drop in the measured response relative to a control, in per cent. Regarding `CC(C)Cc1ccc(C(C)C(=O)O)cc1` (configuration not stated) [IBUPROFEN], the inhibition in vivo at 50 mg/kg in the data set with Mus musculus [2] was found to be 28.1%.
In the case of `CCCCCCn1c2cccc3cccc(c32)n2cnnc12`, the Activity entry in the data set on RAW264.7 [1] is on record as “Toxic”.
Same read-out and setting: the result for `FC(F)(F)c1ccc(Cn2c3cccc4cccc(c43)n3cnnc23)cc1` reads “Toxic”.
Consider `Fc1ccccc1Cn1c2cccc3cccc(c32)n2cnnc12`, for which the inhibition result (in the data set filed under Mus musculus [3]; in data set [5]; in data set [12]; in the data set listed under Mus musculus [13]) was “Dose-dependent effect” throughout. Further, the Activity with RAW264.7 [4] is 71.8%; in the data set on RAW264.7 [6], 68.23%; in data set [7], 45.2%; in the data set on RAW264.7 [8] it was “Dose-dependent effect”; in the data set with RAW264.7 [9], 47.21%; in the data set on RAW264.7 [10] it was 124.87%. The Activity entry is “Dose-dependent effect” in the data set with RAW264.7 [11], “Non-Toxic” with RAW264.7 [1] and “Non-Toxic” in the data set on RAW264.7 [16]. For the same molecule, the inhibition in vivo at 50 mg/kg in the data set on Mus musculus [2] was found to be 49.3%. The inhibition in vivo at 12.5 mg/kg with Mus musculus [14] was 17.2%. For the same molecule, the inhibition in vivo at 25 mg/kg with Mus musculus [15] was found to be 35%.
As to `Clc1ccc(Cn2c3cccc4cccc(c43)n3cnnc23)c(Cl)c1`, the Activity entry in the data set on RAW264.7 [1] and in the data set on RAW264.7 [16] was “Non-Toxic” in each case.
Take `COc1ccc2c(c1)c(CC(=O)O)c(C)n2C(=O)c1ccc(Cl)cc1` [INDOMETHACIN]: the inhibition in vivo at 50 mg/kg in the data set with Mus musculus [2] came to 49.4%.
With `CCCn1c2cccc3cccc(c32)n2cnnc12`, the Activity entry in the data set on RAW264.7 [1] is “Toxic”.
As to `Clc1ccccc1Cn1c2cccc3cccc(c32)n2cnnc12`, the Activity result in the data set on RAW264.7 [1] and in the data set on RAW264.7 [16] was “Non-Toxic” in each case.
In the case of `Clc1cccc(Cl)c1Cn1c2cccc3cccc(c32)n2cnnc12`, the Activity result in the data set on RAW264.7 [1] and in the data set on RAW264.7 [16] was “Non-Toxic” throughout.
Consider `Fc1cccc(Cn2c3cccc4cccc(c43)n3cnnc23)c1`, for which the Activity entry with RAW264.7 [1] and with RAW264.7 [16] was “Non-Toxic” each time.
Regarding `Cc1cccc(Cn2c3cccc4cccc(c43)n3cnnc23)c1`, the inhibition in vivo at 50 mg/kg in the data set on Mus musculus [2] turned out to be 42.9%. Moreover, the Activity result in the data set on RAW264.7 [8] is “Dose-dependent effect”; in the data set with RAW264.7 [10] it was 146.24%; in the data set with RAW264.7 [11] it was “Dose-dependent effect”; in the data set with RAW264.7 [1], “Non-Toxic”; in the data set on RAW264.7 [16] it was “Non-Toxic”. For the same molecule, in the data set on Mus musculus [14], the inhibition in vivo at 12.5 mg/kg turned out to be 15.7%. Also, in the data set with Mus musculus [15], the inhibition in vivo at 25 mg/kg was determined as 29.8%.
Consider `c1ccc(Cn2c3cccc4cccc(c43)n3cnnc23)cc1`, for which the Activity entry with RAW264.7 [1] and in the data set on RAW264.7 [16] was “Non-Toxic” throughout.
Turning to `CCCCCCCCCn1c2cccc3cccc(c32)n2cnnc12`, in the data set with RAW264.7 [1], the Activity entry is listed as “Toxic”.
Consider `Clc1cccc(Cn2c3cccc4cccc(c43)n3cnnc23)c1`, for which the Activity entry in the data set on RAW264.7 [1] and in the data set on RAW264.7 [16] was “Toxic” each time.
For `Clc1ccc(Cn2c3cccc4cccc(c43)n3cnnc23)cc1`, the Activity result with RAW264.7 [1] is recorded as “Toxic”.
Turning to `Fc1ccc(Cn2c3cccc4cccc(c43)n3cnnc23)cc1`, the Activity result with RAW264.7 [1] and in the data set with RAW264.7 [16] was “Non-Toxic” in each case.
For `CCCCCCCCn1c2cccc3cccc(c32)n2cnnc12`, the Activity entry in the data set on RAW264.7 [1] and with RAW264.7 [16] was “Toxic” each time.
As for `CCCCn1c2cccc3cccc(c32)n2cnnc12`, the Activity entry in the data set with RAW264.7 [1] and in the data set with RAW264.7 [16] was “Toxic” throughout.
`CCCCCCCCCCn1c2cccc3cccc(c32)n2cnnc12`: the Activity entry with RAW264.7 [1] is “Toxic”.
With `CCCCCn1c2cccc3cccc(c32)n2cnnc12`, the Activity result in the data set with RAW264.7 [16] is listed as “Non-Toxic”.
